Hits are enriched below; roughly 3.7% of the tested compounds scored in any of these assays.
KCNK9 block – KCNK9 potassium channel inhibitors, primary screen, HEK293 cells, thallium flux; FluxOR thallium flux fluorescence; stronger effect = lower value; B-score at 10 µM; actives 1.2% (n = 310,000); Potassium channel subfamily K member 9 (Homo sapiens), Q9NPC2;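 active means ratio B-score over 3 SD below the library mean, with starting fluorescence within 5 SD of its mean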;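 further: negative B-score means less thallium flux so channel inhibition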
Target sequence (Q9NPC2 whole entry, looked up): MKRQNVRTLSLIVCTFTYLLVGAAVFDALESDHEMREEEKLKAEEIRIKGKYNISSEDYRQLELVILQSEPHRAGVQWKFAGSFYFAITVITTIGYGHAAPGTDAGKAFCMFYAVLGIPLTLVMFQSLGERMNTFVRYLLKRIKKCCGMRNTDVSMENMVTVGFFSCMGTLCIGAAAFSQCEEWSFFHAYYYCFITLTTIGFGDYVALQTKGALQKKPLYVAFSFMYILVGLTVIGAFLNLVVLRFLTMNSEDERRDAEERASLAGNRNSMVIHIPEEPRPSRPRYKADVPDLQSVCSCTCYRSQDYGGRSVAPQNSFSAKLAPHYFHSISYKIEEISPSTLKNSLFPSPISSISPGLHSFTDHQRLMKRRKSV
KCNQ1 block – inhibitors of human KCNQ1 channel, primary screen, cell-based, thallium flux, high-throughput; Potassium voltage-gated channel subfamily KQT member 1 (Homo sapiens), P51787; CHO-K1 KCNQ1, FluxOR thallium flux fluorescence; stronger effect = higher value; B-score at 10 µM; actives 1.3% (n = 310,000); AID 2642, 2010;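 active means compounds whose thallium flux B-score, printed positive for inhibition, exceeds three library SD while starting fluorescence stays within three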;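 further: channel opened by potassium depolarization with thallium stimulus after 20 min compound exposure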
hERG rescue – hERG rescue from dofetilide block, primary screen, cell-based, CHO-hERG, FluxOR thallium flux, dofetilide IC70; dofetilide IC70 present; activation (rescue from dofetilide block), less the hit threshold, % at 10 µM; actives 0.51% (n = 310,000);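 active means activation above the mean of controls blocked by dofetilide plus 5 SD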;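 further: thallium influx through hERG after potassium depolarization seen as dye fluorescence rise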
KCNK3 block – human KCNK3 channel inhibitors, primary screen, CHO cells, FluxOR thallium flux, B-score | Potassium channel subfamily K member 3 (Homo sapiens), O14649 | FluxOR fluorescence; stronger effect = lower value | B-score at 10 µM | actives 0.84% (n = 340,000) | AID 602410, 2012;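 active means B-score under library mean minus 4 SD, starting fluorescence ratio at most library mean plus 5 SD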;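 further: more negative B-score means stronger inhibition of thallium flux through KCNK3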
KCNQ1 act – potentiators or activators of KCNQ1 channel, primary screen, cell-based, thallium flux, high-throughput. Potassium voltage-gated channel subfamily KQT member 1 (Homo sapiens), P51787. CHO-K1 KCNQ1, thallium flux FluxOR fluorescence; stronger effect = higher value. B-score at 10 µM. actives 0.35% (n = 310,000). AID 2648, 2010;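 active means fluorescence ratio B-score, a plate-corrected score, at least three library SD, with initial intensity B-score within 5 SD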
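Medium – assay buffer, equal DMSO in all wells · Material – CHO-K1 cell line with stable KCNQ1 potassium channel expression · Signal – kinetic FluxOR thallium fluorescence, 10-s 1-Hz baseline, 110-s post-stimulus read · Compound – single concentration per compound, DMSO matched to controls · Schedule – 37 °C overnight plating, 90-min dark dye load, 20-min compound pretreatment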
Kir21 inh – inhibitors of mouse Kir2.1 inward-rectifier potassium channel. HEK293-Kir2.1, FluxOR thallium flux fluorescence; stronger effect = lower value. actives 0.85% (n = 310,000). B-score at 10 µM. Inward rectifier potassium channel 2 (Mus musculus), P35561;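 active means fluorescence ratio B-score at or below minus 3 SD of library scores, with starting-brightness B-score within 2 SD, cut at about -4.2 in these data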;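 further: channel flux triggered by added potassium and thallium sulfate stimulus; B-score of peak minus minimum fluorescence over baseline after thallium stimulus; more negative B-score means stronger Kir2.1 block with less thallium influx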
KCNK9 block conf – KCNK9 potassium channel inhibitors, confirmation, HEK293 cells, thallium flux, duplicate; shares compounds with KCNK9 block; FluxOR thallium flux fluorescence; inhibition, % at 10 µM; actives 43% (n = 4,900);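 active means thallium signal inhibited by more than 5 SD of the compound-free buffer control wells, on both duplicate plates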;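 further: 0% = assay buffer control wells without compound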
Kir21 sel – mouse Kir2.1 channel inhibition, confirmation, selectivity assay for KCNK9 modulator project, cell-based, HEK293, thallium flux | actives 4% (n = 4,900) | Kir2.1 cells, FluxOR thallium flux fluorescence | inhibition, % at 10 µM | shares compounds with KCNK9 block;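 active means thallium signal drop more than 5 SD beyond the mean of the no-compound control wells, seen in both duplicate plates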;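 further: signal is fluorescence rise after thallium addition divided by baseline fluorescence; plate controls were assay buffer only for no effect and full block by chlorpromazine control for full effect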
KCNK9 uninduced – thallium flux in non-induced HEK293 cells, confirmation, counter-screen for KCNK9 inhibitor project, cell-based, second counter screen, non-induced KCNK9-HEK293. inhibition, % at 10 µM. shares compounds with KCNK9 block. actives 40% (n = 4,900). AID 492997, 2010. FluxOR thallium flux;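 active means thallium signal drop beyond 5 SD of the untreated control mean, on both duplicate plates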;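 further: plate controls were buffer only IC0 wells for no effect and SID17386958 at its maximal inhibitory level for full effect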
An asterisk follows results filed as active.

How did CC(=O)Nc1ccccc1Nc1nc(NCCO)nc(N2CCCC2)n1 do in these assays?
KCNK9 block: inactive; KCNQ1 block: inactive; hERG rescue: -6; KCNK3 block: inactive; KCNQ1 act: inactive; Kir21 inh: 0.28

Results for CCOc1ccc(N(CC(=O)NCCc2ccccc2)S(=O)(=O)c2ccccc2)cc1 ?
KCNK9 block: inactive; KCNQ1 block: inactive; hERG rescue: -6; KCNK3 block: inactive; KCNQ1 act: inactive; Kir21 inh: -3.5

Results for CCCCCCCC[n+]1cccc2c3ccccc3ccc21 ?
KCNK9 block: -14*; KCNQ1 block: 9*; hERG rescue: -25; KCNK3 block: inactive; KCNQ1 act: inactive; Kir21 inh: -11*; KCNK9 block conf: 62%*; Kir21 sel: 86%*; KCNK9 uninduced: inactive

How did CCN(CC)c1ccc(/C=N/Nc2cccc(C)c2)c(O)c1 do in these assays?
KCNK9 block: inactive; KCNQ1 block: inactive; hERG rescue: -7; KCNK3 block: inactive; KCNQ1 act: inactive; Kir21 inh: -0.03; KCNK9 block conf: inactive; Kir21 sel: inactive; KCNK9 uninduced: inactive

What do the screens show for `CCN(C(=O)c1ccccc1)c1ccc([N+](=O)[O-])cc1`?
KCNK9 block: inactive; KCNQ1 block: inactive; hERG rescue: -2; KCNK3 block: inactive; KCNQ1 act: inactive; Kir21 inh: 1.1

How did O=C(N/N=C/c1ccccn1)c1ccco1 do in these assays?
KCNK9 block: inactive; KCNQ1 block: inactive; hERG rescue: -7; KCNK3 block: inactive; KCNQ1 act: inactive; Kir21 inh: -0.92

Results for CN(C)S(=O)(=O)c1cc(C(=O)Nc2ccccc2C(=O)NC2CC2)ccc1Cl ?
KCNK3 block: inactive

What do the screens show for `COc1ccc(NC(=O)CN(C)C(=O)Cc2ccc(S(=O)(=O)N3CCOCC3)s2)cc1`?
KCNK9 block: inactive; KCNQ1 block: inactive; hERG rescue: -10; KCNK3 block: inactive; KCNQ1 act: inactive; Kir21 inh: -0.92

Results for COc1ccc(Cn2nc(-c3ccccc3)c(N3CCCCC3)cc2=O)cc1 ?
KCNK9 block: -17*; KCNQ1 block: 7*; hERG rescue: -15; KCNK3 block: inactive; KCNQ1 act: inactive; Kir21 inh: -1.4; KCNK9 block conf: inactive; Kir21 sel: inactive; KCNK9 uninduced: 28%*

How did CN(CCOc1ccccc1)C(=O)c1cc(S(=O)(=O)N2CCCCC2)ccc1Cl do in these assays?
KCNK9 block: inactive; KCNQ1 block: inactive; hERG rescue: -10; KCNK3 block: inactive; KCNQ1 act: inactive; Kir21 inh: -1.5

How did COc1ccc(C2CC(c3cccs3)=NN2c2ccc(C=O)cc2)cc1 (stereo not drawn) do in these assays?
KCNK9 block: inactive; KCNQ1 block: inactive; hERG rescue: -9; KCNQ1 act: inactive; Kir21 inh: -5.4

How did C=CCSc1nc(-c2ccc(OC)cc2)c(C#N)c(=O)n1CC=C do in these assays?
KCNK9 block: -8.7*; KCNQ1 block: inactive; hERG rescue: -8; KCNK3 block: inactive; KCNQ1 act: inactive; Kir21 inh: -1.2; KCNK9 block conf: inactive; Kir21 sel: inactive; KCNK9 uninduced: inactive

Results for O=C(c1cc(COc2ccc(F)cc2F)on1)N1CC[C@@H]2CCCC[C@H]2C1 ?
KCNK9 block: inactive; KCNQ1 block: inactive; hERG rescue: -13; KCNK3 block: inactive; KCNQ1 act: inactive; Kir21 inh: -0.09; KCNK9 block conf: inactive; Kir21 sel: inactive; KCNK9 uninduced: inactive

How did CCCN(CCC)C(=O)COc1cc(=O)n(CC)c2ccccc12 do in these assays?
KCNK9 block: inactive; KCNQ1 block: inactive; hERG rescue: -5; KCNK3 block: inactive; KCNQ1 act: inactive; Kir21 inh: 0.03

Results for CCSc1nc2ccccc2n1C(=O)c1ccc(S(=O)(=O)N2CCCCCC2)cc1 ?
KCNK9 block: inactive; KCNQ1 block: inactive; hERG rescue: -7; KCNK3 block: inactive; KCNQ1 act: inactive; Kir21 inh: 1.9; KCNK9 block conf: inactive; Kir21 sel: inactive; KCNK9 uninduced: inactive

How did COC(=O)c1c(N)sc2c1CCN(c1ncc(C(F)(F)F)cc1Cl)C2 do in these assays?
KCNK9 block: -9.4*; KCNQ1 block: inactive; hERG rescue: -4; KCNK3 block: inactive; KCNQ1 act: inactive; Kir21 inh: -0.42; KCNK9 block conf: 38%*; Kir21 sel: inactive; KCNK9 uninduced: inactive

Results for CCOc1ccccc1NC1=C(Cl)C(=O)N(c2ccc(OC)cc2)C1=O ?
KCNK9 block: -17*; KCNQ1 block: inactive; hERG rescue: -12; KCNK3 block: inactive; KCNQ1 act: inactive; Kir21 inh: 0.92; KCNK9 block conf: 64%*; Kir21 sel: inactive; KCNK9 uninduced: 42%*

Results for Cc1ccc([N+](=O)[O-])cc1N=C(c1cccc(Br)c1)N1CCOCC1 ?
KCNK9 block: -20*; KCNQ1 block: inactive; hERG rescue: -9; KCNK3 block: -12*; KCNQ1 act: inactive; Kir21 inh: 0.21; KCNK9 block conf: 57%*; Kir21 sel: inactive; KCNK9 uninduced: 33%*

Results for COc1ccc(N2CCN(C(=O)[C@@H](NC(=O)c3ccccc3Cl)C(C)C)CC2)cc1 ?
KCNK9 block: inactive; KCNQ1 block: inactive; hERG rescue: -9; KCNK3 block: inactive; KCNQ1 act: inactive; Kir21 inh: 0.88

What do the screens show for `S=c1[nH]nc(COc2ccccc2)n1/N=C/c1ccc(Cl)cc1`?
KCNK9 block: inactive; KCNQ1 block: inactive; hERG rescue: -2; KCNK3 block: inactive; KCNQ1 act: inactive; Kir21 inh: -0.92

Compound activity deposited in PubChem by Johns Hopkins Ion Channel Center.
